Measurements published in ChEMBL document CHEMBL2407075, “Sulphonamido-quinoxalines: search for anticancer agent” (Eur J Med Chem, 2013).

Experiments:
Type in all cases: functional
[1] = tested on: MDA-MB-231; assay: Growth inhibition of human MDA-MB-231 cells assessed as cell growth at 10^-4 M after 48 hrs by sulforhodamine B assay; conditions: MDA-MB-231, 48 h, read-out: Activity
[2] = tested on: OVCAR-3; assay: Growth inhibition of human OVCAR3 cells assessed as cell growth at 10^-4 M after 48 hrs by sulforhodamine B assay; conditions: OVCAR-3, 48 h, read-out: Activity
[3] = tested on: U-251; assay: Growth inhibition of human U251 cells assessed as cell growth at 10^-4 M after 48 hrs by sulforhodamine B assay; conditions: U-251, 48 h, read-out: Activity
[4] = tested on: NCI-H322M; assay: Growth inhibition of human NCI-H322M cells assessed as cell growth at 10^-4 M after 48 hrs by sulforhodamine B assay; conditions: read-out: Activity
[5] = tested on: PC-3; assay: Growth inhibition of human PC3 cells assessed as cell growth at 10^-5 M after 48 hrs by sulforhodamine B assay; conditions: PC-3, 48 h, read-out: Activity
[6] = tested on: DU-145; assay: Growth inhibition of human DU145 cells assessed as cell growth at 10^-5 M after 48 hrs by sulforhodamine B assay; conditions: DU-145, 48 h, read-out: Activity
Summary of the method: (§1)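 Five-dose NCI-60 run (0.01, 0.1, 1, 10 and 100 µM, as 10-fold dilutions from a DMSO stock made at 400× the top final level). Cells were grown in RPMI 1640 with 5% FBS and 2 mM glutamine and plated for 24 h. They were then exposed for 48 h at 37 °C and 5% CO2. TCA fixation was followed by SRB staining with A515 read-out. Percent growth was taken relative to time-zero and control plates.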

[7] = tested on: SK-MEL-5; assay: Growth inhibition of human SK-MEL-5 cells assessed as cell growth at 10^-5 M after 48 hrs by sulforhodamine B assay; conditions: SK-MEL-5, 48 h, read-out: Activity
[8] = tested on: SNB-75; assay: Growth inhibition of human SNB75 cells assessed as cell growth at 10^-5 M after 48 hrs by sulforhodamine B assay; conditions: SNB-75, 48 h, read-out: Activity
[9] = tested on: SF-295; assay: Growth inhibition of human SF295 cells assessed as cell growth at 10^-5 M after 48 hrs by sulforhodamine B assay; conditions: SF-295, 48 h, read-out: Activity
[10] = tested on: HCT-15; assay: Growth inhibition of human HCT15 cells assessed as cell growth at 10^-5 M after 48 hrs by sulforhodamine B assay; conditions: HCT-15, 48 h, read-out: Activity
Summary of the method: (§2)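 Five-dose screen at NCI. Cells in RPMI 1640 with 5% FBS and 2 mM L-glutamine, seeded at 5000–40,000 cells/well and grown 24 h at 37 °C, 5% CO2 before dosing, with time-zero plates TCA-fixed. Drug diluted from DMSO stock to 0.01, 0.1, 1, 10 and 100 µM final, 48 h. Cells fixed with cold TCA (10% final), stained with 0.4% SRB and read at 515 nm. Percent growth from Tz, control and test absorbances; GI50, TGI and LC50 from dose-response curves.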

[11] = tested on: OVCAR-4; assay: Growth inhibition of human OVCAR4 cells assessed as cell growth at 10^-6 M after 48 hrs by sulforhodamine B assay; conditions: OVCAR-4, 48 h, read-out: Activity
[12] = tested on: IGROV-1; assay: Growth inhibition of human IGROV1 cells assessed as cell growth at 10^-6 M after 48 hrs by sulforhodamine B assay; conditions: IGROV-1, 48 h, read-out: Activity; summary of the method: as §2
[13] = tested on: LOX IMVI; assay: Growth inhibition of human LOXIMVI cells assessed as cell growth at 10^-6 M after 48 hrs by sulforhodamine B assay; conditions: read-out: Activity
[14] = tested on: SF-295; assay: Growth inhibition of human SF295 cells assessed as cell growth at 10^-6 M after 48 hrs by sulforhodamine B assay; conditions: SF-295, 48 h, read-out: Activity
[15] = tested on: KM12; assay: Growth inhibition of human KM12 cells assessed as cell growth at 10^-6 M after 48 hrs by sulforhodamine B assay; conditions: KM12, 48 h, read-out: Activity
[16] = tested on: MOLT-4; assay: Growth inhibition of human MOLT4 cells assessed as cell growth at 10^-6 M after 48 hrs by sulforhodamine B assay; conditions: MOLT-4, 48 h, read-out: Activity
[17] = tested on: A498; assay: Growth inhibition of human A498 cells assessed as cell growth at 10^-7 M after 48 hrs by sulforhodamine B assay; conditions: A498, 48 h, read-out: Activity; summary of the method: as §1
[18] = tested on: SNB-75; assay: Growth inhibition of human SNB75 cells assessed as cell growth at 10^-7 M after 48 hrs by sulforhodamine B assay; conditions: SNB-75, 48 h, read-out: Activity
[19] = tested on: HCT-15; assay: Growth inhibition of human HCT15 cells assessed as cell growth at 10^-7 M after 48 hrs by sulforhodamine B assay; conditions: HCT-15, 48 h, read-out: Activity; summary of the method: as §2
[20] = tested on: NCI-H23; assay: Growth inhibition of human NCI-H23 cells assessed as cell growth at 10^-7 M after 48 hrs by sulforhodamine B assay; conditions: NCI-H23, 48 h, read-out: Activity
[21] = Growth inhibition of human EKVX cells assessed as cell growth at 10^-7 M after 48 hrs by sulforhodamine B assay; conditions: read-out: Activity; summary of the method: as §2
[22] = tested on: DU-145; assay: Growth inhibition of human DU145 cells assessed as cell growth at 10^-8 M after 48 hrs by sulforhodamine B assay; conditions: DU-145, 48 h, read-out: Activity; summary of the method: as §1
[23] = tested on: CAKI-1; assay: Growth inhibition of human CAKI-1 cells assessed as cell growth at 10^-8 M after 48 hrs by sulforhodamine B assay; conditions: CAKI-1, 48 h, read-out: Activity; summary of the method: as §1
[24] = tested on: OVCAR-4; assay: Growth inhibition of human OVCAR4 cells assessed as cell growth at 10^-8 M after 48 hrs by sulforhodamine B assay; conditions: OVCAR-4, 48 h, read-out: Activity
[25] = tested on: SNB-75; assay: Growth inhibition of human SNB75 cells assessed as cell growth at 10^-8 M after 48 hrs by sulforhodamine B assay; conditions: SNB-75, 48 h, read-out: Activity
[26] = tested on: HT-29; assay: Growth inhibition of human HT-29 cells assessed as cell growth at 10^-8 M after 48 hrs by sulforhodamine B assay; conditions: HT-29, 48 h, read-out: Activity; summary of the method: as §2
[27] = tested on: NCI-H322M; assay: Growth inhibition of human NCI-H322M cells assessed as cell growth at 10^-8 M after 48 hrs by sulforhodamine B assay; conditions: read-out: Activity
[28] = tested on: SN12C; assay: Growth inhibition of human SN12C cells after 48 hrs by sulforhodamine B assay; conditions: for CC50: read-out: LC50 (the source's name)
Summary of the method: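 Adherent cells in RPMI 1640 with 5% FBS and 2 mM L-glutamine were plated at 5000–40,000 cells/well and grown 24 h. Five concentrations (0.01–100 µM, DMSO stock) were added for 48 h at 37 °C. Cells were fixed with cold TCA (10% final) and stained with SRB, read at 515 nm. GI50 came from log concentration–growth curves against time-zero and control plates.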

[29] = tested on: SK-OV-3; assay: Growth inhibition of human SKOV3 cells after 48 hrs by sulforhodamine B assay; conditions: SK-OV-3, 48 h; for CC50: read-out: LC50 (the source's name)
Summary of the method: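 Five-dose NCI 60 screen at 0.01, 0.1, 1, 10 and 100 µM, 48 h exposure after 24 h preincubation, in RPMI 1640 with 5% FBS and 2 mM glutamine. Fixed with TCA (10% final for adherent cells, 16% for suspension cells), stained with SRB, A515 read. Percent growth uses time-zero (Tz), control and treated plates. GI50, TGI and LC50 are read from the dose-response curves.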

SMILES | growth at 100 µM [1] [%] | growth at 100 µM [2] [%] | growth at 100 µM [3] [%] | growth at 100 µM [4] [%] | growth at 10 µM [5] [%] | growth at 10 µM [6] [%] | growth at 10 µM [7] [%] | growth at 10 µM [8] [%] | growth at 10 µM [9] [%] | growth at 10 µM [10] [%] | growth at 1 µM [11] [%] | growth at 1 µM [12] [%] | growth at 1 µM [13] [%] | growth at 1 µM [14] [%] | growth at 1 µM [15] [%] | growth at 1 µM [16] [%] | growth at 0.1 µM [17] [%] | growth at 0.1 µM [18] [%] | growth at 0.1 µM [19] [%] | growth at 0.1 µM [20] [%] | other results
O=S(=O)(Nc1ccc(Cl)cc1)c1ccc2nc(-c3ccccc3)c(-c3ccccc3)nc2c1 | 54 | 65 | 75 | 88 | -12 | 26 | -99 | 12 | -53 | 3 | 76 | 93 | 89 | 82 | 102 | 86 | 76 | 68 | 98 | 92 | growth at 0.1 µM [21]: 100%; growth at 0.01 µM [22]: 105%; growth at 0.01 µM [23]: 87%; growth at 0.01 µM [24]: 85%; growth at 0.01 µM [25]: 75%; growth at 0.01 µM [26]: 100%; growth at 0.01 µM [27]: 93%; TGI [28]: > 100 µM; CC50 [28]: > 100 µM; TGI [29]: > 100 µM; CC50 [29]: > 100 µM
O=S(=O)(Nc1ccccn1)c1ccc2nc(-c3ccccc3)c(-c3ccccc3)nc2c1 | 41 | 45 | 47 | 65 | -12 | 31 | -93 | 3 | -56 | 3 | 82 | 102 | 88 | 90 | 99 | 80 | 87 | 90 | 98 | 94 | growth at 0.1 µM [21]: 99%; growth at 0.01 µM [22]: 102%; growth at 0.01 µM [23]: 91%; growth at 0.01 µM [24]: 100%; growth at 0.01 µM [25]: 85%; growth at 0.01 µM [26]: 102%; growth at 0.01 µM [27]: 96%; TGI [28]: > 100 µM; CC50 [28]: > 100 µM; GI50 [29]: 3.58 µM; TGI [29]: > 100 µM; CC50 [29]: > 100 µM
